Data taken from PubChem BioAssay.
Records with an inconclusive call do not appear.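 The calls were made as follows, unless noted: active = RAM network inhibition above 8.4% in each of two replicates, 3 SD over the compound average; inconclusive = above 8.4% inhibition in only one replicate; inactive = 8.4% inhibition or less in each replicate.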

Columns and labels:
[1] = S. cerevisiae growth inhibition in permissive medium (OD615), pilot counter-assay for S. cerevisiae lifespan shortening project, permissive growth control (AID 705;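 active = growth inhibition above 25% in both replicates, a cutoff set 3 SD above the mean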); conditions: OD615, 24 h, at 10 µM, hits give high values
In short: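 System: Engineered DeaD yeast | Buffer or medium: SC raffinose/galactose permissive medium | Doses: 10 µM single dose, 0.25% DMSO | Times: 24 h exposure, 30 °C | Measured by: OD615 turbidity read | Read-out: Yeast growth inhibition indicated by reduced 24 h OD615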

[2] = S. cerevisiae growth inhibition in restrictive medium, OD615, pilot screen, restrictive growth control, yeast lifespan reduction project (AID 706;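 active = growth inhibition above a set limit, 3 SD over mean compound inhibition, in both replicates, cut at about 43% in these data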;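 also: modified DeaD lifespan yeast strain shifted to restrictive glucose medium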); conditions: OD615, 48 h, at 10 µM, hits give high values
In short: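 Assay system: engineered S. cerevisiae DeaD strain; Buffer or medium: CSMM-D glucose medium; Dosing: 10 µM compound, 0.25% DMSO; Times: cell pre-growth 4 h, compound exposure 48 h, 30 °C; Detection: absorbance (optical density) measured at 615 nm.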

[3] = doxorubicin toxicity protection in MRP-1 cells – H69AR cells, CellTiter-Glo, duplicate, MRP-1 activator project, pilot screen (AID 807;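 active = viability increase at or above a cutoff of the median across tested compounds plus 3 SD, cut at about 8.5% in these data, passing the limit was not always enough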;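 also: compound pretreatment 18-22 h then 72 h combined with doxorubicin; 0% = doxorubicin alone and 100% = vehicle without doxorubicin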); conditions: H69AR viability with doxorubicin, CellTiter-Glo luminescence; at 10 µM; hits give high values
[4] = viability of HCT116 without oncogenic beta-catenin – human colon tumor cells, pilot screen (AID 823;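 active = cell viability at or below a set limit in both duplicate runs, the limit being the all-compound median minus 4 SD, cut at about 23% in these data, passing the limit was not always enough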;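 also: 0% = wells killed by 20 µM Hyamine and 100% = untreated DMSO cell wells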); conditions: HCT116 beta-catenin knockout viability, CellTiter-Glo, 60 h; at 10 µM; hits give low values
[5] = viability of PTEN-null HCT116 cells – cell-based, HCT116 clonal line, CellTiter-Glo, pilot screen (AID 824;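 active = viability at or below 27.92% in each of two runs, the all-compound median minus 4 SD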;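 also: 0% = 20 µM Hyamine control and 100% = vehicle cell control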); conditions: HCT116 PTEN-deleted viability, 60 h, at 10 µM, hits give low values
[6] = RAM pathway blockade in budding yeast – dse1pr::URA3 reporter, 5-FOA selection, pilot screen (AID 869;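 active = inhibition over a set limit, the all-compound mean plus 3 SD, in both replicate runs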;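 also: 0% = DMSO wells with no growth and 100% = 10 µM 1-NA-PP1 with full growth; RAM network block rescues cells from 5-FOA so hits raise OD615 growth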); conditions: S. cerevisiae dse1pr::URA3 5-FOA growth, OD615, 2 d; at 10 µM; hits give high values; strain carries analog-sensitive mutant Cbk1 kinase
[7] = RAM signaling pathway blockade in yeast – S. cerevisiae, Pdr1DBD-CYC8 efflux-inhibited sensitized strain, primary screen (AID 1298);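 also: 0% = DMSO untreated cells without growth and 100% = 10 µM 1-NA-PP1 full growth; higher means more yeast growth rescued from 5-FOA killing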; conditions: S. cerevisiae cbk1-as DSE1-URA3 strain, 5-FOA growth OD615, 2 d; at 50 µM; hits give high values

CCOc1ccc(NC(=O)CN(c2ccc(OC)cc2)S(C)(=O)=O)cc1
inactive: growth inhibition [1] 6.96% | growth inhibition [2] -0.54% | viability increase [3] 0.19% | viability [4] 98.1% | viability [5] 98.8% | inhibition [6] 1.7% | RAM network inhibition [7] 4.91%

CC(=O)c1sc(N2C(=O)c3oc4ccccc4c(=O)c3C2c2ccc(C)o2)nc1C (stereo unspecified)
inactive: growth inhibition [1] 3.87% | growth inhibition [2] 6.34% | viability increase [3] -3.31% | viability [4] 96.1% | viability [5] 94.3% | inhibition [6] 1.98% | RAM network inhibition [7] -0.52%

COc1cccc(NC(=O)CN2C(=O)COc3ccc(Cl)cc32)c1
inactive: growth inhibition [1] -12.2% | growth inhibition [2] -17.7% | viability increase [3] -0.8% | viability [4] 90% | viability [5] 84.7% | inhibition [6] 0.405% | RAM network inhibition [7] 0.31%

O=C(O)C1(P(=O)(c2ccccc2)c2ccccc2)CCC1
inactive: growth inhibition [1] -13.9% | growth inhibition [2] -5.79% | viability increase [3] -0.11% | viability [4] 99.6% | viability [5] 99.3% | inhibition [6] 1.34% | RAM network inhibition [7] 3.04%

CC(Oc1ccc(Cl)cc1Cl)C(=O)Nc1ccncc1 (stereo unspecified)
inactive: growth inhibition [1] -13.3% | growth inhibition [2] -9.66% | viability increase [3] -6.03% | viability [4] 54.9% | viability [5] 54.2% | inhibition [6] 1.19% | RAM network inhibition [7] 2.04%

CC(=O)C1=C(C)NC(=O)NC1c1ccccc1 (stereo unspecified)
inactive: growth inhibition [1] -7.36% | growth inhibition [2] -18.6% | viability increase [3] -2.61% | viability [4] 87.3% | viability [5] 91.5% | inhibition [6] 1.03% | RAM network inhibition [7] 5.38%

O=C(O)CCCC(=O)NCCCc1ccccc1
inactive: growth inhibition [1] -6.08% | growth inhibition [2] 3.99% | viability increase [3] -2.85% | viability [4] 98.5% | viability [5] 89.8% | inhibition [6] 1.02% | RAM network inhibition [7] 2.45%

COc1ccc(C)cc1S(=O)(=O)N1CCN(S(=O)(=O)c2cc(C)ccc2OC)C(C)C1 (stereo unspecified)
inactive: growth inhibition [1] -8.75% | growth inhibition [2] -8.42% | viability increase [3] -3.35% | viability [4] 88.7% | viability [5] 85.6% | inhibition [6] 2.99% | RAM network inhibition [7] 2.61%

COc1ccc(Cl)cc1N(CC(=O)N1CCN(Cc2ccccc2)CC1)S(C)(=O)=O
inactive: growth inhibition [1] -5.27% | growth inhibition [2] -11.1% | viability increase [3] -0.51% | viability [4] 95.9% | viability [5] 92.8% | inhibition [6] 1.38% | RAM network inhibition [7] 0.41%

CCc1ccc(C(=O)NCc2cccs2)s1
inactive: growth inhibition [1] -5.71% | growth inhibition [2] 4.03% | viability increase [3] 1.53% | viability [4] 104% | viability [5] 97.1% | inhibition [6] 0.715% | RAM network inhibition [7] -1.7%

O=C(COC(=O)c1ccc(S(=O)(=O)NCc2ccco2)cc1)Nc1ccccc1OC(F)F
inactive: growth inhibition [1] -8.88% | growth inhibition [2] -12.5% | viability increase [3] -2.64% | viability [4] 93.5% | viability [5] 93.7% | inhibition [6] 1.43% | RAM network inhibition [7] 7.18%

CC(=O)Oc1cc2c(C(=O)NCc3ccncc3)c(C)oc2c2ccccc12
inactive: growth inhibition [1] -15.1% | growth inhibition [2] -16.8% | viability increase [3] -3.14% | viability [4] 90.9% | viability [5] 95.8% | inhibition [6] 0.64% | RAM network inhibition [7] 8.02%

CC(C)N(Cc1nc(-c2ccccc2)no1)C(=O)COc1ccccc1
inactive: growth inhibition [1] -12% | growth inhibition [2] -11.7% | viability increase [3] -3.65% | viability [4] 88.2% | viability [5] 89.7% | inhibition [6] 1.03% | RAM network inhibition [7] 3.19%

Cn1c(SCC(=O)NCC2CCCO2)nc2c([nH]c3ccccc32)c1=O (stereo unspecified)
inactive: growth inhibition [1] 2.66% | growth inhibition [2] -9.87% | viability increase [3] -5.32% | viability [4] 90.5% | viability [5] 91.7% | inhibition [6] 0.065% | RAM network inhibition [7] 2.79%

CCN1CCN(CC(=O)Nc2ccc3c(c2)OCO3)C(=O)C1=O
inactive: growth inhibition [1] -18.6% | growth inhibition [2] -4.2% | viability increase [3] -0.45% | viability [4] 101% | viability [5] 100% | inhibition [6] 0.7% | RAM network inhibition [7] 6.72%

Cc1ccc(-n2c(C)cc(C(=O)OCC(=O)N(C)C3CCS(=O)(=O)C3)c2C)cc1 (stereo unspecified)
inactive: growth inhibition [1] -15.9% | growth inhibition [2] -17.3% | viability increase [3] -1.95% | viability [4] 91.7% | viability [5] 91.1% | inhibition [6] 0.955% | RAM network inhibition [7] 8.11%

CCOC(=O)C1CCN(S(=O)(=O)c2cccc3nonc23)CC1
inactive: growth inhibition [1] -5.04% | growth inhibition [2] -10.7% | viability increase [3] 0.01% | viability [4] 100% | viability [5] 96.8% | inhibition [6] 1.46% | RAM network inhibition [7] -1.5%

CCOC(=O)C(C)n1cnc2sc3c(c2c1=O)CCC3 (stereo unspecified)
inactive: growth inhibition [1] -8.5% | growth inhibition [2] -7.75% | viability increase [3] -1.76% | viability [4] 95.7% | viability [5] 99.6% | inhibition [6] 0.575% | RAM network inhibition [7] 1.15%

COc1ccc(C2C(C(=O)N3CCCCC3)c3ccccc3C(=O)N2C)cc1 (stereo unspecified)
inactive: growth inhibition [1] -2.93% | growth inhibition [2] -8.27% | viability increase [3] -2.9% | viability [4] 92.3% | viability [5] 91.2% | inhibition [6] 0.375% | RAM network inhibition [7] 2.69%

COc1ccccc1N(CC(=O)Nc1ccc2c(c1)OCO2)S(=O)(=O)c1ccccc1
inactive: growth inhibition [1] -5.44% | growth inhibition [2] -18.2% | viability increase [3] -0.47% | viability [4] 73.7% | viability [5] 84% | inhibition [6] 0.8% | RAM network inhibition [7] 8.21%

COC(=O)c1ccc(N2CCOCC2)c(NC(=O)Nc2cccc(OC)c2)c1
inactive: growth inhibition [1] -14.5% | growth inhibition [2] -8.03% | viability increase [3] -5.3% | viability [4] 84.4% | viability [5] 77.1% | inhibition [6] 1.09% | RAM network inhibition [7] 5.95%

N#CCCn1c(C(C#N)(CCC#N)CCC#N)nc2ccccc21
inactive: growth inhibition [1] 5.8% | growth inhibition [2] 5.04% | viability increase [3] -0.72% | viability [4] 96.5% | viability [5] 99.4% | inhibition [6] 1.6% | RAM network inhibition [7] 1.63%

COc1cc2c(cc1OC)C1=C(C#N)CN(C3CCCCC3)CN1CC2
inactive: growth inhibition [1] -11.3% | growth inhibition [2] 4.15% | viability increase [3] -3.47% | viability [4] 90% | viability [5] 81.1% | inhibition [6] 2.15% | RAM network inhibition [7] 3.92%

O=c1[nH]c(=S)[nH]nc1Cc1ccccc1
inactive: growth inhibition [1] -10% | growth inhibition [2] 13.4% | viability increase [3] -0.79% | viability [4] 101% | viability [5] 98.2% | inhibition [6] 0.12% | RAM network inhibition [7] 6.46%

CCn1cc(SCC(=O)NCc2ccc3c(c2)OCO3)c2ccccc21
inactive: growth inhibition [1] -9.14% | growth inhibition [2] -8.28% | viability increase [3] -1.84% | viability [4] 97.9% | viability [5] 92.7% | inhibition [6] 0.495% | RAM network inhibition [7] 3.73%

CCN1CCN(Cc2nc3c(c(=O)n(C)c(=O)n3C)n2Cc2ccccc2Cl)CC1
inactive: growth inhibition [1] -8.38% | growth inhibition [2] -13.4% | viability increase [3] -3.38% | viability [4] 91.7% | viability [5] 91.6% | inhibition [6] 1.17% | RAM network inhibition [7] 0.71%

O=C(CCn1c(=O)oc2ccccc21)Nc1cccc(Cl)c1
inactive: growth inhibition [1] -14.4% | growth inhibition [2] -11% | viability increase [3] 0.42% | viability [4] 92.8% | viability [5] 96.4% | inhibition [6] 2.17% | RAM network inhibition [7] 2.21%

CN(C)c1ccc(C2N(c3ccc(Cl)cc3)C(=O)C3CCCN32)cc1 (stereo unspecified)
inactive: growth inhibition [1] -2.63% | growth inhibition [2] 6.78% | viability increase [3] -1.01% | viability [4] 98.1% | viability [5] 98.7% | inhibition [6] 2.37% | RAM network inhibition [7] 1.57%

Cc1cccc(N2CCN(C(=O)C3CCCN(S(=O)(=O)c4cccc5cccnc45)C3)CC2)c1C (stereo unspecified)
inactive: growth inhibition [1] -6.73% | growth inhibition [2] 12.1% | viability increase [3] -4.58% | viability [4] 30.5% | viability [5] 35.8% | inhibition [6] 1.32% | RAM network inhibition [7] 1%

CCc1nnc(NC(=O)CSc2nccn2-c2cc(C)cc(C)c2)s1
inactive: growth inhibition [1] 3.21% | growth inhibition [2] 23% | viability increase [3] -6.31% | viability [4] 86.2% | viability [5] 75.8% | inhibition [6] 0.195% | RAM network inhibition [7] -1.37%

Cc1cc(C)c(C#N)c(SCC(=O)c2cccs2)n1
inactive: growth inhibition [1] -9.34% | growth inhibition [2] 1.01% | viability increase [3] -4.41% | viability [4] 78% | viability [5] 84.8% | inhibition [6] 1.6% | RAM network inhibition [7] 0.97%

CCOc1ccc(OCC)c(Nc2cc(C)nc3ncnn23)c1
inactive: growth inhibition [1] -1.1% | growth inhibition [2] 7.09% | viability increase [3] -3.71% | viability [4] 90% | viability [5] 87.7% | inhibition [6] 0.1% | RAM network inhibition [7] -0.06%

COc1cccc(-n2c(Cc3cc(=O)[nH]c(=O)[nH]3)nnc2SCC(=O)NC2CCCCC2)c1
inactive: growth inhibition [1] -4.46% | growth inhibition [2] -1.15% | viability increase [3] -1.6% | viability [4] 100% | viability [5] 101% | inhibition [6] 1.86% | RAM network inhibition [7] 3.48%
